In data set [1] the test system is Zika virus. In words: (§1) Competitive inhibition of Zika virus RNA-dependent RNA polymerase assessed as chain termination by measuring inhibition of full length RNA production in presence of 10 uM CTP by primer extension assay based PAGE analysis. Summed up:
(§2)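 Purified ZIKV NS5 RdRp (1 μM), E. coli-expressed ubiquitin fusion with C-terminal His tag. Assembled 30 min at 30 °C with pGGC RNA primer, 20-nt RNA template, ATP, GTP and [α-32P]-ATP in HEPES pH 7.5 buffer with Mg2+. Started with UTP, 10 μM CTP and ddhCTP 0–5000 μM, 5 min, EDTA quench. Full-length RNA scored by denaturing 23% PAGE. IC50 from curve fits, 3 independent repeats.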

A short description of data set [2]: as §1. Summed up:
as §2

Data set [3] has as its system West Nile virus. In words: Antiviral activity against West Nile virus infected in human Huh7.5 cells assessed as reduction in virus-induced cytopathic effect at 0.1 to 1 mM cells were pretreated with compound for 24 hrs followed by drug removal and subsequent viral infection for 1 hr and later incubated with compound and measured at 3 days post-infection. The data set is classed as functional, organism-based. As to conditions: dose 0.1-1 mM, time 3.0 day. Summed up:
(§3)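 Cells grown in DMEM with 2% FBS, pretreated 24 h before confluency with media containing 0, 0.1 or 1 mM compound (diluted from DMSO stocks). Media removed, WNV (2003 crow isolate) added at MOI 0.1 for 1 h, then washed 3x with HBSS. Drug-containing overlay applied, 37°C, 5% CO2, 3 days. Media harvested, titre by plaque titration, triplicate. One-way ANOVA with Dunnett's test.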

A further data set has as its system Vero. The data set can be described thus: Cytotoxicity against African green monkey Vero cells assessed as reduction in cell viability at 0.1 to 1 mM incubated for 2 days by Alamar Blue assay. The format is toxicity, cell-based. As to conditions: chlorocebus sabaeus, 48 h, 1000 µM, dose 0.1-1 mM, time 2 day. Summed up: (§4)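 HUH7 (2,000 cells/well) or Vero (1,500 cells/well) seeded in 10% FBS medium, 24 h; serially diluted compound added (final DMSO 0.5%); incubated 2 or 5 days; Alamar blue added 2 h before read; fluorescence minus no-cell background, normalized to DMSO control; technical triplicates, at least three biological replicates.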

The subject of data set [4] is West Nile virus. The data set can be described thus: Antiviral activity against West Nile virus infected in human Huh-7 cells assessed as reduction in virus-induced cytopathic effect at 0.1 to 1 mM cells were pretreated with compound for 24 hrs followed by drug removal and subsequent viral infection for 1 hr and later incubated with compound and measured at 3 days post-infection. The note with it: dose 0.1-1 mM, time 3.0 day. The data set is classed as functional, organism-based. Summed up: as §3

The subject of data set [5] is West Nile virus. In words: Antiviral activity against West Nile virus infected in African green monkey Vero cells assessed as reduction in virus-induced cytopathic effect at 0.1 to 1 mM cells were pretreated with compound for 24 hrs followed by drug removal and subsequent viral infection for 1 hr and later incubated with compound and measured at 3 days post-infection. The data set is classed as functional, organism-based. The note with it: dose 0.1-1 mM, time 3.0 day.

The next data set concerns Huh-7. In words: Cytotoxicity against human Huh-7 cells assessed as reduction in cell viability at 0.1 to 1 mM incubated for 2 days by Alamar Blue assay. The format is toxicity, cell-based. The note with it: huh-7, 48 h, 1000 µM, dose 0.1-1 mM, time 2 day. The essentials:
as §4

Data set [6] can be described thus: Drug metabolism in human Huh-7 cells expressing HINT1 assessed as ddhCTP level at 100 uM incubated for 24 hrs measured per 5 million cells by mass spectrometry (Rvb <0.01 nmol). The note with it: huh-7, 24 h.
Data set [7] is described as follows: Stability of the compound in simulated gastric fluid assessed as parent compound remaining at 200 uM measured after 6 hrs by LC-MS/MS analysis. The format is physicochemical. The note with it: read-out: Stability.
The nature of data set [8]: Metabolic stability of the compound in human plasma assessed as parent compound remaining at 2 uM measured upto 2 hrs by LC-MS analysis. The format is ADME, cell-free. The essentials: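 Pooled human plasma (3 male, 3 female), pH 7.4, spiked to 2 μM final; 37°C; sampled at 0, 10, 30, 60, 120 min; quenched with MeCN:MeOH containing tolbutamide and labetalol; LC-MS peak-area ratio versus internal standards, percent remaining relative to t0; propantheline as positive control.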

Data set [9] deals with Zika virus. The data set can be described thus: Antiviral activity against Zika virus PRABC59 infected in African green monkey Vero cells assessed as reduction in virus-induced cytopathic effect at 0.1 to 1 mM cells were pretreated with compound for 24 hrs followed by drug removal and subsequent viral infection for 1 hr and later incubated with compound and measured at 4 days post-infection. The data set is classed as functional, organism-based. The note with it: dose 0.1-1 mM, time 5.0 day.

In data set [10] the test system is West Nile virus. The data set can be described thus: Antiviral activity against West Nile virus infected in human Huh-7 cells assessed as log reduction in plaque forming units at 1 mM cells were pretreated with compound for 24 hrs followed by drug removal and subsequent viral infection for 1 hr and later incubated with compound and measured at 3 days post-infection. The data set is classed as functional. As to conditions: time 4 day. Summed up: (§5)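 Cells in 24-well plates (2% FBS medium) pretreated 24 h with compound in medium (0, 0.1, 1 mM), medium removed, infected at MOI 0.1 for 1 h, washed three times, overlaid with drug-containing medium; 37°C, 5% CO2 for 3 days (WNV, 2003 crow isolate) or 4 days (ZIKV PRABC59); supernatant titered by plaque assay; triplicates; one-way ANOVA with Dunnett's test.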

Data set [11] in a line: Apparent permeability across apical to basolateral side in human Caco-2 cells at 2 to 10 uM incubated for 2 hrs […]. The note with it: dose 2-10 µM. The data set is classed as ADME, cell-based. Summed up:
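Caco-2 monolayers grown 21-28 days; compound at 2 or 10 μM in HBSS/10 mM HEPES pH 7.4 (DMSO <1%); 2 h at 37°C, 5% CO2; donor and receiver quantified by LC-MS against internal standard; monolayer integrity by Lucifer Yellow; Papp from receiver accumulation rate, volume, area 0.0804 cm2 and initial donor concentration.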

Data set [12] concerns Zika virus. In words: Antiviral activity against Zika virus PRABC59 infected in human Huh7.5 cells assessed as log reduction in plaque forming units at 0.1 mM cells were pretreated with compound for 24 hrs followed by drug removal and subsequent viral infection for 1 hr and later incubated with compound and measured at 4 days post-infection. The data set is classed as functional. Further details: dose or concentration left out as unconfirmed. The note with it: time 5 day.

A short description of data set [13]: Cytotoxicity against African green monkey Vero cells assessed as cell viability at 1 mM incubated for 5 days by Alamar Blue assay. The format is toxicity, cell-based. As to conditions: chlorocebus sabaeus, time 5 day, read-out: Activity. Summed up: as §4
In data set [14] the test system is Zika virus. In words: Antiviral activity against Zika virus PRABC59 infected in human Huh-7 cells assessed as log reduction in plaque forming units at 0.1 mM cells were pretreated with compound for 24 hrs followed by drug removal and subsequent viral infection for 1 hr and later incubated with compound and measured at 4 days post-infection. The format is functional. As to conditions: time 5 day. The essentials: as §5

Data set [15] is described as follows: Drug metabolism in human Huh-7 cells transfected with HINT1 assessed as intracellular concentration of ddhCTP at 100 uM incubated for 24 hrs by mass spectrometry. As to conditions: huh-7, 24 h. The data set is classed as ADME, cell-based.
Data set [16] has as its system West Nile virus. In words: Antiviral activity against West Nile virus infected in human Huh7.5 cells assessed as log reduction in plaque forming units at 1 mM cells were pretreated with compound for 24 hrs followed by drug removal and subsequent viral infection for 1 hr and later incubated with compound and measured at 3 days post-infection. The note with it: time 4 day. The format is functional. The essentials: as §5

The nature of data set [17]: Cytotoxicity against human Huh-7 cells assessed as cell viability at 1 mM incubated for 5 days by Alamar Blue assay. The format is toxicity, cell-based. As to conditions: time 5 day, read-out: Activity. Summed up: as §4

Activity calls are given as the source filed them. No cut-off for these calls is given here.

Consider `Nc1ccn([C@@H]2OC(COP(=O)(O)OP(=O)(O)OP(=O)(O)O)=C[C@H]2O)c(=O)n1`, for which, in the data set on Zika virus [1], the inhibition result was “Dose-Dependent Effect”. The IC50 in data set [2] was 320 µM.

As for `Nc1ccn([C@@H]2OC(CO)=C[C@H]2O)c(=O)n1`, the outcome with West Nile virus [3], in the data set with West Nile virus [4] and in the data set on West Nile virus [5] was inactive. Moreover, the Activity entry in the data set with Vero and in the data set with Huh-7 was “Non-Toxic” each time. For the same compound, the Drug metabolism in [6] turned out to be 0.13 nmol.

In the case of `CC(C)OC(=O)[C@H](C)N[P@@](=O)(OCC1=C[C@@H](O)[C@H](n2ccc(N)nc2=O)O1)Oc1ccccc1`, the remaining at 6 h, 200 µM in [7] is 76%. Moreover, in data set [8], the Stability is reported as over 87%. Further, the result with Zika virus [9] and in the data set on West Nile virus [5] was inactive. Moreover, the Activity is listed as over 4 log10PFU/ml with West Nile virus [10]; “Non-Toxic” in the data set with Vero; over 1 log10PFU/ml in the data set with Zika virus [12]; over 1 log10PFU/ml with Zika virus [14]; over 4 log10PFU/ml with West Nile virus [16]; “Non-Toxic” with Huh-7. For the same compound, in data set [11], the Papp A→B at 2 h, up to 10 µM came to 0.03 ×10⁻⁶ cm/s. The viability at 120 h, 1000 µM in data set [13] and in data set [17] was over 60% in each case. Besides, the Drug metabolism in data set [15] was over 1 mM; in data set [6], 3.8 nmol.

These data come from ChEMBL document CHEMBL5226344, “A Chemical Strategy for Intracellular Arming of an Endogenous Broad-Spectrum Antiviral Nucleotide” (J Med Chem, 2021).
